We go through 25 molecules from ChEMBL document CHEMBL4376878, “Potent Thiophene Antagonists of Human Complement C3a Receptor with Anti-Inflammatory Activity” (J Med Chem, 2020).

Structures are written as SMILES. The source made the active and inactive calls. The calls are words filed in the database; no cut-off is given here. Some results are limits rather than exact numbers.

For data set [1], the target named is T1, C3a anaphylatoxin chemotactic receptor (Homo sapiens, UniProt Q16581).
T1 sequence (Q16581 whole entry): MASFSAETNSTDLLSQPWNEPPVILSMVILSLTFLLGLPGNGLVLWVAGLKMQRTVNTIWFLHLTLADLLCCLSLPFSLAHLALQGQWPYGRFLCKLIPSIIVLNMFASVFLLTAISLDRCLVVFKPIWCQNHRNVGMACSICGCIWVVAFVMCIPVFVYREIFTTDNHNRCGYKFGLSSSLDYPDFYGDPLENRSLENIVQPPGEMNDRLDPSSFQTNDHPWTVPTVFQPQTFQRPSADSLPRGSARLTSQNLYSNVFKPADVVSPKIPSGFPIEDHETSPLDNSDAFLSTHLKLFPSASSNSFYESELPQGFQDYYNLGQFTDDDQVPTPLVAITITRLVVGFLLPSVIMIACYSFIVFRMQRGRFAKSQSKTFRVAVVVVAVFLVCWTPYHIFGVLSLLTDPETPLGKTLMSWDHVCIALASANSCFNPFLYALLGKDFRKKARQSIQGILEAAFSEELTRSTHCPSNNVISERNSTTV
The experiment in a line: Agonist activity at C3a receptor in human MDM cells assessed as induction of intracellular calcium release measured at 1 sec interval for => 200 secs by Fluo-3 AM dye-based FLIPR assay. It is filed as cell-based. The method in brief: (§1)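 HMDMs were differentiated from CD14⁺ monocytes with M-CSF (100 ng/mL) for 7 days and seeded overnight at 5 × 10⁴ cells/well. Cells were loaded with 4 μM Fluo-3 AM for 1 h at 37 °C, then placed in HBSS with 2.5 mM probenecid and 20 mM HEPES, pH 7.4. Agonist was added on FLIPR and read at ex 495/em 520 nm. EC50 is relative to the maximum from 1 μM C3a; n ≥ 3.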
Background: Calcium assays in cells follow changes in intracellular calcium, usually with a dye or a luminescent sensor.

Data set [2] concerns the target T1, C3a anaphylatoxin chemotactic receptor. The experiment in a line: Partial agonist activity at C3a receptor in human MDM cells assessed as induction of intracellular calcium release at higher concentration measured at 1 sec interval for => 200 secs by Fluo-3 AM dye-based FLIPR assay relative to control. The class given is cell-based. The method in brief:
as §1

Data set [3] has the same target. The experiment in a line: Antagonist activity at C3a receptor in human MDM cells assessed as inhibition of C3a-induced intracellular calcium release preincubated for 30 mins followed by C3a addition and measured at 1 sec interval for => 200 secs by Fluo-3 AM dye-based FLIPR assay. The class given is functional, cell-based. To be noted: read-out: IC50. The method in brief:
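Macrophages were derived from CD14⁺ monocytes (M-CSF, 7 days) and dye-loaded with 4 μM Fluo-3 AM for 1 h at 37 °C in HBSS/probenecid/HEPES, pH 7.4. Antagonist was preincubated for 30 min at 37 °C before addition of synthetic full-length human C3a (100 nM). FLIPR fluorescence was read at ex 495/em 520 nm. Percent response was plotted against log concentration; n ≥ 3.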

The target in data set [4] is T2, C5a anaphylatoxin chemotactic receptor 1 (Homo sapiens) (UniProt P21730).
T2 sequence (whole entry): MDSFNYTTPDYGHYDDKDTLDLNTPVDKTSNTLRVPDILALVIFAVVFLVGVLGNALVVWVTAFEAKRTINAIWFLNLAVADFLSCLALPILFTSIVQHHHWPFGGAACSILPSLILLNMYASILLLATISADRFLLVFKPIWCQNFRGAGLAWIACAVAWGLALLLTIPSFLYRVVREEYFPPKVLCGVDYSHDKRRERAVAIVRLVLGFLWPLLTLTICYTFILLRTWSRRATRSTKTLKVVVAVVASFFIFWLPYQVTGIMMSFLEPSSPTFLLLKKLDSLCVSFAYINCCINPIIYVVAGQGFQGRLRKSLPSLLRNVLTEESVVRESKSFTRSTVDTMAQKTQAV
The experiment in a line: Antagonist activity at C5a receptor in human MDM cells assessed as inhibition of C5a-induced intracellular calcium release preincubated for 30 mins followed by C5a addition and measured at 1 sec interval for => 200 secs by Fluo-3 AM dye-based FLIPR assay. It is filed as functional, cell-based. In a few lines: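 HMDMs from CD14+ monocytes after 7 days in M-CSF; 5 × 10⁴ cells/well seeded overnight. Cells loaded 1 h at 37 °C with 4 μM Fluo-3 AM, then washed into HBSS with 2.5 mM probenecid and 20 mM HEPES, pH 7.4. Antagonist preincubated 30 min at 37 °C before C5a. Fluorescence (ex 495/em 520 nm) read every 1 s for ≥200 s.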

For data set [5], the target named is T3, C3a anaphylatoxin chemotactic receptor (Homo sapiens) (UniProt Q16581).
T3 sequence (whole entry): T1 sequence (Q16581 whole entry)
As to the kind of experiment: Displacement of Eu-DTPA-C3a from Galpha16-coupled C3a receptor (unknown origin) expressed in HEK293 cells measured after 60 mins by time-resolved fluorescence assay. It is filed as cell-based.

Data set [6] can be described thus: Stability of the compound in rat liver microsomes at 1 uM preincubated for 5 mins followed by NADPH addition and measured after 1 hr by LC-MS/MS analysis. It is filed as ADME, Microsome. In a few lines: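 Compound at 1 μM in 100 mM phosphate buffer, pH 7.4 (0.1% DMSO), was incubated with rat liver microsomes […] at 37 °C before further NADPH was added. Aliquots taken at 0, 5, 15, 30 and 60 min were quenched in MeCN/H₂O (9:1), centrifuged and analysed by LC-MS/MS. Microsomal activity was confirmed in parallel with SLIGRL-NH₂; n = 3.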

As usually defined, the IC50 is the point on the concentration scale where inhibition reaches its midpoint.

Consider `Cc1cc(C(c2cccc(Cl)c2)c2cccc(Cl)c2)sc1C(=O)N[C@@H](CCCNC(=N)N)C(=O)O`, for which the EC50 in data set [1] (read-out: EC50) turned out to be 0.046 µM. The Activity result in data set [2] is recorded as “<= 80%”. The IC50 in data set [3] was determined as 0.003 µM.
In the case of `CCC(c1ccccc1)c1ccc(C(=O)N[C@@H](CCCNC(=N)N)C(=O)O)s1` (mixture of isomers), the EC50 in data set [1] (read-out: EC50) and in data set [1] (read-out: pEC50 (converted)) was over 100 µM in each case. Moreover, in data set [3], the half-inhibitory concentration (IC50) is 2.3 µM.
`N=C(N)NCCC[C@H](NC(=O)c1ccc(Cc2ccccc2)s1)C(=O)O`: the EC50 in data set [1] (read-out: EC50) and in data set [1] (read-out: pEC50 (converted)) was over 100 µM in each case. In addition, in data set [3], the IC50 was over 10 µM.
As for `N=C(N)NCCC[C@H](NC(=O)c1cnc(C(c2ccccc2)c2ccccc2)s1)C(=O)O`, the EC50 in data set [1] (read-out: EC50) and in data set [1] (read-out: pEC50 (converted)) was over 100 µM throughout. The IC50 in data set [3] came out at 0.6 µM.
With `N=C(N)NCCC[C@H](NC(=O)c1ccc(C(c2ccccc2)C2CCCCC2)s1)C(=O)O` (mixture of isomers), the EC50 in data set [1] (read-out: EC50) was 0.07 µM. Also, in data set [2], the Activity result is “<= 30%”. Also, the half-maximal inhibitory concentration (IC50) in data set [3] is 0.004 µM.
Turning to `CC(C)=C(c1ccccc1)c1ccc(C(=O)N[C@@H](CCCNC(=N)N)C(=O)O)s1`, the EC50 in data set [1] (read-out: EC50) and in data set [1] (read-out: pEC50 (converted)) was over 100 µM each time. Besides, the IC50 in data set [3] was found to be 4.4 µM.
Consider `CCC(Cc1ccccc1)c1ccc(C(=O)N[C@@H](CCCNC(=N)N)C(=O)O)s1` (mixture of isomers), for which the EC50 in data set [1] (read-out: EC50) and in data set [1] (read-out: pEC50 (converted)) was over 100 µM throughout. The IC50 in data set [3] is 0.2 µM.
Turning to `N=C(N)NCCC[C@H](NC(=O)c1ccc(C(c2ccc(F)cc2)c2ccc(F)cc2)s1)C(=O)O`, the EC50 in data set [1] (read-out: EC50) and in data set [1] (read-out: pEC50 (converted)) was over 10 µM throughout. In addition, the IC50 in data set [3] was 0.1 µM.
For the molecule `Cc1cc(C(=O)N[C@@H](CCCNC(=N)N)C(=O)O)sc1C(c1ccccc1)c1ccccc1`, the EC50 in data set [1] (read-out: EC50) and in data set [1] (read-out: pEC50 (converted)) was over 100 µM each time. Besides, the 50% inhibitory concentration (IC50) in data set [3] came out at 0.14 µM.
As for `N=C(N)NCCC[C@H](NC(=O)c1ccc(C(c2cccc(Cl)c2)c2cccc(Cl)c2)s1)C(=O)O`, the EC50 in data set [1] (read-out: EC50) worked out at 0.05 µM. Besides, in data set [2], the Activity result is listed as “<= 60%”. Further, the IC50 in data set [3] was determined as 0.006 µM.
On to `COc1ccc(C(c2ccc(OC)cc2)c2cc(C)c(C(=O)N[C@@H](CCCNC(=N)N)C(=O)O)s2)cc1`, for which the EC50 in data set [1] (read-out: EC50) and in data set [1] (read-out: pEC50 (converted)) was over 100 µM each time. In data set [3], the IC50 is 2 µM.
Take `CC(=O)N[C@@H](Cc1ccccc1)C(=O)N[C@H]1CCCNC(=O)[C@H](CCCN=C(N)N)NC(=O)[C@H](Cc2c[nH]c3ccccc23)NC(=O)[C@@H](CC2CCCCC2)NC(=O)[C@@H]2CCCN2C1=O`: the inhibition result in data set [4] was “Active”.
Take `Cc1[nH]c(C(c2ccccc2)c2ccccc2)nc1C(=O)N[C@@H](CCCNC(=N)N)C(=O)O`: the inhibition entry in data set [5] is “Dose-dependent effect”.
`Cc1cc(C(c2ccc(O)cc2)c2ccc(O)cc2)sc1C(=O)N[C@@H](CCCNC(=N)N)C(=O)O`: the Stability entry in data set [6] is reported as “Stable”. In addition, the EC50 in data set [1] (read-out: EC50) and in data set [1] (read-out: pEC50 (converted)) was over 100 µM throughout. Also, in data set [3], the concentration for half-maximal inhibition (IC50) came out at 0.79 µM.
For `N=C(N)NCCC[C@H](NC(=O)c1sc(C(c2ccccc2)c2ccccc2)cc1-c1ccccc1)C(=O)O`, the EC50 in data set [1] (read-out: EC50) and in data set [1] (read-out: pEC50 (converted)) was over 100 µM in each case. The IC50 in data set [3] is over 100 µM.
For `N=C(N)NCCC[C@H](NC(=O)c1cc(-c2ccccc2)c(C(c2ccccc2)c2ccccc2)s1)C(=O)O`, the EC50 in data set [1] (read-out: EC50) and in data set [1] (read-out: pEC50 (converted)) was over 100 µM in each case. Moreover, in data set [3], the IC50 is 0.14 µM.
As to `N=C(N)NCCC[C@H](NC(=O)c1ccc(C2CCCCCCCCCCC2)s1)C(=O)O`, the EC50 in data set [1] (read-out: EC50) and in data set [1] (read-out: pEC50 (converted)) was over 100 µM throughout. The IC50 in data set [3] was over 100 µM.
For the molecule `COc1ccc(C(c2ccc(OC)cc2)c2ccc(C(=O)N[C@@H](CCCNC(=N)N)C(=O)O)s2)cc1`, the EC50 in data set [1] (read-out: EC50) and in data set [1] (read-out: pEC50 (converted)) was over 100 µM each time. Further, the IC50 in data set [3] was found to be 6.1 µM.
For `Cc1cc(C(c2ccc(F)cc2)c2ccc(F)cc2)sc1C(=O)N[C@@H](CCCNC(=N)N)C(=O)O`, the EC50 in data set [1] (read-out: EC50) and in data set [1] (read-out: pEC50 (converted)) was over 100 µM each time. Besides, the Activity in data set [2] was in the range of 30 to 80%. Also, the 50% inhibitory concentration (IC50) in data set [3] is 0.035 µM.
For the molecule `N=C(N)NCCC[C@H](NC(=O)c1ccc(C(c2ccccc2)c2ccccn2)s1)C(=O)O` (mixture of isomers), the EC50 in data set [1] (read-out: EC50) and in data set [1] (read-out: pEC50 (converted)) was over 100 µM throughout. For the same molecule, the Activity in data set [2] lay within 30 to 80%. Also, the IC50 in data set [3] worked out at 0.04 µM.
`N=C(N)NCCC[C@H](NC(=O)c1sc(C(c2ccccc2)c2ccccc2)c2c1CCCC2)C(=O)O`: the EC50 in data set [1] (read-out: EC50) and in data set [1] (read-out: pEC50 (converted)) was over 100 µM in each case. The IC50 in data set [3] was 2.4 µM.
`N=C(N)NCCC[C@H](NC(=O)c1sc(C(c2ccccc2)c2ccccc2)cc1Br)C(=O)O`: the EC50 in data set [1] (read-out: pEC50 (converted)) was 100 µM. Moreover, in data set [2], the Activity lay in the range of 30 to 80%. In addition, the half-maximal inhibitory concentration (IC50) in data set [3] was determined as 0.51 µM.
Take `CC(c1ccccc1)c1ccc(C(=O)N[C@@H](CCCNC(=N)N)C(=O)O)s1` (mixture of isomers): the EC50 in data set [1] (read-out: EC50) and in data set [1] (read-out: pEC50 (converted)) was over 100 µM in each case. Also, in data set [3], the IC50 was over 10 µM.
As for `N=C(N)NCCC[C@H](NC(=O)c1ccc(C(c2ccccc2)c2ccc3ccccc3c2)s1)C(=O)O` (mixture of isomers), the EC50 in data set [1] (read-out: EC50) and in data set [1] (read-out: pEC50 (converted)) was over 100 µM in each case. Further, the IC50 in data set [3] amounted to 0.09 µM.
Regarding `N=C(N)NCCC[C@H](NC(=O)c1ccc(C(Cc2ccccc2)Cc2ccccc2)s1)C(=O)O`, the EC50 in data set [1] (read-out: EC50) and in data set [1] (read-out: pEC50 (converted)) was over 100 µM throughout. Also, the 50% inhibitory concentration (IC50) in data set [3] turned out to be 0.1 µM.
